Results from ChEMBL document CHEMBL5321232, “Synthesis and biological evaluation of dual MDM2/XIAP inhibitors based on the tetrahydroquinoline scaffold” (Eur J Med Chem, 2023).
Activity calls are given as the source filed them. No cut-off for these calls is given here.

Columns and labels:
[1] = target: E3 ubiquitin-protein ligase Mdm2 (Homo sapiens) (UniProt Q00987); experiment: Inhibition of MDM2 in human EU-1 cells assessed as increase in PUMA expression upto 1 uM incubated at 8 hrs by Western blot analysis; assay type: cell-based
In short: (§1)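 EU-1 cells were treated at the doses and times indicated; for caspase-3, caspase-9 and PARP, 1 μM over a time course. Cells were lysed for 30 min in NaCl/Tris pH 8.0/EDTA/NP-40 buffer with protease inhibitors. Equal protein was run on SDS-PAGE and transferred to nitrocellulose. Membranes were blocked in milk, incubated with primary antibodies for 3 h at room temperature and HRP secondary for 1 h, then developed by ECL.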

[2] = Toxicity in NOD SCID mouse assessed as body weight loss at 60 mg/kg, ip administered for 10 days and measured every 3 days; assay type: organism-based; conditions: in vivo, 240 h, time 10 day
In short: (§2)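 Male humanized NSG mice, 8–9 weeks old, were injected s.c. in the right dorsal flank with 2 million 22Rv1 cells in medium/Matrigel 1:1. After ~14 days (mean tumor ~100 mm3), mice were randomized, n=5/group. Dosing was 60 mg/kg i.p. daily for 10 days in 5% DMSO/65% PEG400/30% saline, or vehicle alone. Caliper volume (a×b2×0.5) and body weight were recorded every 3 days.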

[3] = Antiproliferative activity against human EU-1 cells assessed as inhibition of cell growth incubated for 44 hrs by WST assay; assay type: functional, cell-based; conditions: EU-1, 44 h
In short: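 Pediatric ALL-derived EU-1 cells grown in RPMI 1640 with 10% FBS, 2 mmol/L L-glutamine and penicillin/streptomycin at 37 °C, 5% CO2. Compounds given at graded concentrations for 44 h. WST (25 μg/well) then added for a further 4 h. OD read at 450 nm against a 620 nm reference, with cell-free wells for background.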

CWR22R [4] = experiment: Antitumor activity against human 22Rv1 cells xenografted in NOD SCID mouse assessed as increase in cleaved caspase3 expression at 60 mg/kg, ip administered for 10 days by immunostaining analysis; assay type: functional, organism-based; conditions: time 10.0 day
In short: (§3)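 Tumors came from 22Rv1 xenografts in male NSG mice dosed i.p. daily for 10 days. Cryosections (10 μm) were fixed in 4% PFA and permeabilized with 0.25% Triton X-100, then blocked with 10% goat serum. Primary antibodies (1:200) against MDM2, cleaved caspase-3, cleaved PARP or CD31 were applied overnight at 4 °C, followed by fluorescent secondaries (1:1,000, 2 h) and a DAPI counterstain. Fluorescence intensity quantified as mean ± SEM.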

CWR22R [5] = experiment: Antitumor activity against human 22Rv1 cells xenografted in NOD SCID mouse assessed as increase in cleaved PARP expression at 60 mg/kg, ip administered for 10 days by immunostaining analysis; assay type: functional, organism-based; conditions: time 10.0 day; in short: as §3
[6] = target: E3 ubiquitin-protein ligase XIAP (Homo sapiens) (UniProt P98170); experiment: Inhibition of XIAP in human EU-1 cells assessed as increase in caspase-9 at 1 uM incubated upto 24 hrs by Western blot analysis; assay type: cell-based; in short: as §1
MDA-MB-231 = experiment: Antiproliferative activity against human MDA-MB-231 cells assessed as inhibition of cell growth incubated for 72 hrs by MTS assay; assay type: functional, cell-based; conditions: MDA-MB-231, 72 h
In short: (§4)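 Cells seeded at 3,000–8,000 per well according to growth rate and incubated overnight. They were then exposed to compounds over 3 nM–100 μM for 72 h, four replicates per concentration. MTS added, 1.5 h in the dark at 37 °C, absorbance read at 490 nm. IC50 normalized to untreated cells and fitted by nonlinear regression.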

A-375 [7] = experiment: Antiproliferative activity against human A-375 cells assessed as inhibition of cell growth incubated for 72 hrs by MTS assay; conditions: A-375, 72 h
[8] = target: E3 ubiquitin-protein ligase Mdm2 (Homo sapiens) (UniProt Q00987); experiment: Inhibition of MDM2 in human EU-1 cells assessed as increase in p21 expression upto 1 uM incubated at 8 hrs by Western blot analysis; assay type: cell-based; in short: as §1
[9] = target: E3 ubiquitin-protein ligase Mdm2 (Homo sapiens) (UniProt Q00987); experiment: Inhibition of MDM2 in human 22Rv1 cells assessed as increase in PARP expression upto 10 uM incubated at 24 hrs by Western blot analysis; assay type: cell-based
In short: (§5)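 22Rv1 or A375 cells grown to 80% confluence were exposed for 24 h to 1, 5 or 10 μM compound in DMEM. AMG-232 control ran at 100 nM–1 μM. Cells were lysed in RIPA with protease/phosphatase inhibitors, and 30 μg protein was run on SDS-PAGE/PVDF. Membranes were blocked in 5% milk and probed overnight at 4 °C for p53, c-PARP, MDM2 and GAPDH. Bands detected by HRP/ECL.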

[10] = target: E3 ubiquitin-protein ligase Mdm2 (Homo sapiens) (UniProt Q00987); experiment: Inhibition of MDM2 in human EU-1 cells assessed as increase in p53 expression upto 1 uM incubated at 8 hrs by Western blot analysis; assay type: cell-based; in short: as §1
CWR22R [11] = experiment: Antiproliferative activity against human 22Rv1 cells assessed as inhibition of cell growth incubated for 72 hrs by MTS assay; assay type: functional, cell-based; conditions: 22Rv1, 72 h; in short: as §4
EU-1 [12] = experiment: Downregulation of MDM2 expression in human EU-1 cells upto 1 uM by Western blot analysis; assay type: functional, cell-based; conditions: time 8.0 hrs, TDE = time-dependent effect; in short: as §1
[13] = target: E3 ubiquitin-protein ligase Mdm2 (Homo sapiens) (UniProt Q00987); experiment: Inhibition of MDM2 in human 22Rv1 cells assessed as increase in p53 expression upto 10 uM incubated at 24 hrs by Western blot analysis; assay type: cell-based; in short: as §5
EU-1 [14] = experiment: Downregulation of MDM2 expression in human EU-1 cells incubated for 8 hrs by Western blot analysis; assay type: functional, cell-based; conditions: dose <= 1.0 µM; in short: as §1
[15] = target: E3 ubiquitin-protein ligase Mdm2 (Homo sapiens) (UniProt Q00987); experiment: Inhibition of MDM2 in human A-375 cells assessed as increase in p53 expression upto 10 uM incubated at 24 hrs by Western blot analysis; assay type: cell-based
In short: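 22Rv1 or A375 cells grown to 80% confluence were exposed for 24 h to 1, 5 or 10 μM compound in DMEM. Cells were lysed in RIPA with protease/phosphatase inhibitors, and 30 μg protein was run on SDS-PAGE/PVDF. Membranes were blocked in 5% milk and probed overnight at 4 °C for p53, c-PARP, MDM2 and GAPDH. Bands detected by HRP/ECL.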

CWR22R [16] = experiment: Inhibition of colony formation in human 22Rv1 cells assessed as reduction in number of clonogenic cells incubated for 14 days and subsequent media replacement with compound for every 3 days by crystal violet staining based microscopic analysis; assay type: functional, cell-based; conditions: dose 1-10 µM, time 14.0 day
In short: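 22Rv1 cells in log phase were seeded at 2,000 per well and incubated 72 h. They were then treated with 1, 5 or 10 μM for 14 days, with medium ± compound renewed every 3 days. Colonies were fixed in cold methanol, stained with 0.5% crystal violet and counted microscopically. Run in triplicate; area expressed relative to vehicle (100%) as mean ± SEM of three biological replicates.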

A-375 [17] = experiment: Inhibition of colony formation in human A-375 cells assessed as reduction in number of clonogenic cells at 1 to 10 uM incubated for 10 days and subsequent media replacement with compound for every 3 days by crystal violet staining based microscopic analysis; assay type: functional, cell-based; conditions: dose 1-10 µM, time 10.0 day
In short: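 A375 cells in log phase were seeded at 250 per well and incubated 48 h. They were then treated with 1, 5 or 10 μM for 10 days, with medium ± compound changed every 3 days. Colonies were methanol-fixed, stained with 0.5% crystal violet and counted by microscopy. Colony area expressed versus vehicle (100%) as mean ± SEM of three biological replicates.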

CWR22R [18] = experiment: Antitumor activity against human 22Rv1 cells xenografted in NOD SCID mouse assessed as decrease in MDM2 expression at 60 mg/kg, ip administered for 10 days by immunostaining analysis; assay type: functional, organism-based; conditions: time 10.0 day; in short: as §3
[19] = target: E3 ubiquitin-protein ligase XIAP (Homo sapiens) (UniProt P98170); experiment: Inhibition of XIAP in human EU-1 cells assessed as increase in caspase3 at 1 uM incubated upto 24 hrs by Western blot analysis; assay type: cell-based; in short: as §1
[20] = target: E3 ubiquitin-protein ligase Mdm2 (Homo sapiens) (UniProt Q00987); experiment: Inhibition of MDM2 in human A-375 cells assessed as increase in PARP expression upto 10 uM incubated at 24 hrs by Western blot analysis; assay type: cell-based; in short: as §5
CWR22R [21] = experiment: Antitumor activity against human 22Rv1 cells xenografted in NOD SCID mouse assessed as inhibition of tumor growth at 60 mg/kg, ip administered for 10 days and measured every 3 days; assay type: functional, organism-based; conditions: time 10.0 day; in short: as §2
CWR22R [22] = experiment: Antitumor activity against human 22Rv1 cells xenografted in NOD SCID mouse assessed as disruption of tumor vasculature at 60 mg/kg, ip administered for 10 days by immunostaining analysis; assay type: functional, organism-based; conditions: time 10.0 day; in short: as §3
[23] = target: E3 ubiquitin-protein ligase XIAP (Homo sapiens) (UniProt P98170); experiment: Inhibition of XIAP in human EU-1 cells assessed as increase in PARP at 1 uM incubated upto 24 hrs by Western blot analysis; assay type: cell-based; in short: as §1
CWR22R [24] = experiment: Antitumor activity against human 22Rv1 cells xenografted in NOD SCID mouse at 60 mg/kg, ip administered for 10 days and measured every 3 days; assay type: functional, organism-based; conditions: time 10.0 day; in short: as §2

Chain of E3 ubiquitin-protein ligase Mdm2 (Homo sapiens) (Q00987 whole entry, looked up): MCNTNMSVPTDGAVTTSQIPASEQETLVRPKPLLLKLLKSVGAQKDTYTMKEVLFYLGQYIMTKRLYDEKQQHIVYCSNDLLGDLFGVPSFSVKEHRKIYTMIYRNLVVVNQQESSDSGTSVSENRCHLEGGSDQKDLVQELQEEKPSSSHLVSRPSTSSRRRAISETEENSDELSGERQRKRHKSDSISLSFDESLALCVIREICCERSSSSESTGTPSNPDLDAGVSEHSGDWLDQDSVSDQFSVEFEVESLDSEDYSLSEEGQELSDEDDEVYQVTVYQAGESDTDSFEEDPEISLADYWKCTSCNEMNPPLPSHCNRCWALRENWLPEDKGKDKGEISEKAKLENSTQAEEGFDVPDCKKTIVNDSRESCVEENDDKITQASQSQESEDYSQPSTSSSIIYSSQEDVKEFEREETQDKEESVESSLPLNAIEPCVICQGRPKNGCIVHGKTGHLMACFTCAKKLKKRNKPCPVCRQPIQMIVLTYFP
Chain of E3 ubiquitin-protein ligase XIAP (Homo sapiens) (P98170 whole entry): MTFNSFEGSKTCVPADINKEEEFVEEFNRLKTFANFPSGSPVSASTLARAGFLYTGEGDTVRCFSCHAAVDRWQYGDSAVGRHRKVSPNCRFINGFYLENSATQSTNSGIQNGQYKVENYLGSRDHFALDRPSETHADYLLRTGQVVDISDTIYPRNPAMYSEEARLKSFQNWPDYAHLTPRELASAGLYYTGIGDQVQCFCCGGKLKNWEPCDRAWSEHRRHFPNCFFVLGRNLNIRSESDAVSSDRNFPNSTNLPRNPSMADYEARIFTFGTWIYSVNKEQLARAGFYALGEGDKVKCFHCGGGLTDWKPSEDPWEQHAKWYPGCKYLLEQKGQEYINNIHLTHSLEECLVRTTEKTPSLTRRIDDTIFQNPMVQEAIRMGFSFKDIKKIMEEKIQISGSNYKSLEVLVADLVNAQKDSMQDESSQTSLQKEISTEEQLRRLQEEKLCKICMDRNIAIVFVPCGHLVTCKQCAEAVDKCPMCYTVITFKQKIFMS

For CC(=O)c1cccc(NS(=O)(=O)c2ccc3c(c2)C2OCCC2C(c2ccc(C(=O)C(C)C)cc2)N3)c1 (stereo not given), the inhibition [1] was “Active”, the Activity [2] was “Non-Toxic” and the IC50 [3] was 0.2 µM. For the same compound, the Activity (CWR22R [4]) was “Active”, the Activity (CWR22R [5]) was “Active” and the inhibition [6] was “Active”. For the same compound, the IC50 (MDA-MB-231) was 1.5 µM, the IC50 (A-375 [7]) was 1 µM and the inhibition [8] was “Active”. For the same compound, the inhibition [9] was “Active”, the inhibition [10] was “Active” and the IC50 (CWR22R [11]) was 5.3 µM. The Activity (EU-1 [12]) was “Tde”, the inhibition [13] was “Active” and the Activity (EU-1 [14]) was “Dose-Dependent Effect”. For the same compound, the inhibition [15] was “Active”, the inhibition (CWR22R [16]) was “Dose-Dependent Effect” and the inhibition (A-375 [17]) was “Active”. The Activity (CWR22R [18]) was “Active”, the inhibition [19] was “Active” and the inhibition [20] was “Active”. For the same compound, the Activity (CWR22R [21]) was “Active”, the Activity (CWR22R [22]) was “Active” and the inhibition [23] was “Active”. The Activity (CWR22R [24]) was “Active”.
